We go through two molecules from ChEMBL document CHEMBL3352043, “Discovery of small-molecule inhibitors selectively targeting the DNA-binding domain of the human androgen receptor” (J Med Chem, 2014).

The structures appear in SMILES notation. Active and inactive are the calls of the source. The calls are words filed in the database; no cut-off is given here.

Data set [1] can be described thus: Growth inhibition of AR-negative human PC3 cells after 3 days by MTS assay. It counts as cell-based. The settings on record: pc-3, 72 h.
For data set [2], the target named is T1, Androgen receptor (Homo sapiens) (UniProt P10275).
T1 sequence (whole entry): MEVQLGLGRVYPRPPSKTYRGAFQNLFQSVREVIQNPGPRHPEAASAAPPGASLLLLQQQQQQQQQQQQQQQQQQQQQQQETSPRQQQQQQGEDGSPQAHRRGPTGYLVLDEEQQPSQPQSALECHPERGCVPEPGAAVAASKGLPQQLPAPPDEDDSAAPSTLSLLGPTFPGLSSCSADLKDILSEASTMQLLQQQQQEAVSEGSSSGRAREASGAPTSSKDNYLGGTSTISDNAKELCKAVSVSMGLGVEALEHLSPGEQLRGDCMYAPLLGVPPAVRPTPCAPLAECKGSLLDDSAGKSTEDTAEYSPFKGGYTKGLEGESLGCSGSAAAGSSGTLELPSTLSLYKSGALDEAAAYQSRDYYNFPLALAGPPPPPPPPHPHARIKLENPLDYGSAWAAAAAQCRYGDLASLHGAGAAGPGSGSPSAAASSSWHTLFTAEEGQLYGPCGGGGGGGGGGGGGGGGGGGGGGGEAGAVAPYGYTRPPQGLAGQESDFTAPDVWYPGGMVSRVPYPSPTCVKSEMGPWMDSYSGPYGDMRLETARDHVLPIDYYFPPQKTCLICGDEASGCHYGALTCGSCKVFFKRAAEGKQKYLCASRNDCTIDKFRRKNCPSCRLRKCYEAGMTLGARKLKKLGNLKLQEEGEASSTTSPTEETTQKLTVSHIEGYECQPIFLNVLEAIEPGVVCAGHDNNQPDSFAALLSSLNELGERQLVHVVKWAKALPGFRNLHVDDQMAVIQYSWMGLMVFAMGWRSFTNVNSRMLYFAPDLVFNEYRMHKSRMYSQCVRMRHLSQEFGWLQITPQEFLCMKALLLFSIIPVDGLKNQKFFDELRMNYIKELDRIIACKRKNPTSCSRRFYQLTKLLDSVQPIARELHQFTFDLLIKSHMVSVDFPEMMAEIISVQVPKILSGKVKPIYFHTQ
Put plainly: Inhibition of androgen receptor V7 (unknown origin) expressed in human PC3 cells assessed as inhibition of transcription activity after 24 hrs by luciferase reporter gene assay. It counts as cell-based. Conditions: PC-3. In outline: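 PC3 cells were starved 5 days in RPMI 1640 with 5% charcoal-stripped serum and seeded at 5000 cells/well. After 24 h they were cotransfected with AR-V7 or hAR mutant plasmid plus 50 ng ARR3tk-luciferase. At 48 h post-transfection, compounds were added for 24 h with 0.1 nM R1881. Luminescence was read from passive-lysis-buffer lysates; mutant tests used 10 μM.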
(In a reporter assay the amount or activity of a reporter protein is the signal.)

The target of data set [3] is T2, Glucocorticoid receptor (Homo sapiens) (UniProt P04150).
T2 sequence (whole entry): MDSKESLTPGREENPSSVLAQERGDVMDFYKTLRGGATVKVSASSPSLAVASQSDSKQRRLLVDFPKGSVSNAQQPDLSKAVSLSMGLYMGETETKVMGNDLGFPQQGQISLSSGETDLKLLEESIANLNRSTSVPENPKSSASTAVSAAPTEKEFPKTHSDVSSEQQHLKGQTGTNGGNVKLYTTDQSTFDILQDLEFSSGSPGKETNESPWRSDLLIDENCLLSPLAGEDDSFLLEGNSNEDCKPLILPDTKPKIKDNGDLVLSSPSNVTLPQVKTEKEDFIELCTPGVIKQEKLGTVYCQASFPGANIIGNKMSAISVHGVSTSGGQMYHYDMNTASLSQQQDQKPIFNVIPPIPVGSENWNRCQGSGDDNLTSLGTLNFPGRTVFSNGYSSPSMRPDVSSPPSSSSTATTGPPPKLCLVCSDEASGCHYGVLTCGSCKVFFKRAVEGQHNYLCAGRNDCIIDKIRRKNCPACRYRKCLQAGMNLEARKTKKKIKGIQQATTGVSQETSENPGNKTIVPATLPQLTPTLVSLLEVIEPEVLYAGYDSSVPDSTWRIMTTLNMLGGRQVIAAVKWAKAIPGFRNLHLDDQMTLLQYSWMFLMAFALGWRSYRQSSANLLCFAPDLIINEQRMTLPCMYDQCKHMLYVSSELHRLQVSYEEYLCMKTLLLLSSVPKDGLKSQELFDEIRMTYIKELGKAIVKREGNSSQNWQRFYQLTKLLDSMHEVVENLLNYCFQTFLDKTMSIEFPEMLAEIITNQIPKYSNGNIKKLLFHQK
Put plainly: Inhibition of glucocorticoid receptor (unknown origin) transcriptional activity at […]. The gist of the method:
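PC3 cells were starved 5 days in RPMI 1640 with 5% charcoal-stripped serum. They were cotransfected with GR or PR plasmid plus 50 ng ARR3tk-luciferase, and 48 h later treated with compound for 24 h. Stimulation was 1 nM dexamethasone (GR) or progesterone (PR). Luciferase luminescence was read from cell lysates.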

Data set [4] in a line: Stability of the compound in RPMI plus 5% charcoal stripped serum media after 1 hr by MS analysis. It counts as physicochemical.
The test system of another data set is LNCaP. Put plainly: Growth inhibition of AR-dependent human LNCAP cells after 3 days by MTS assay. Type of data set: functional, cell-based. The gist of the method:
(§1)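 LNCaP and MR49F cells were seeded at 3000 cells/well in RPMI 1640 with 5% charcoal-stripped serum. They were treated with 0.1 nM R1881 plus compound (0−25 μM) for 4 days; the figure legend gives 3 days. Readout was MTS tetrazolium absorbance. Growth was normalized as (sample − vehicle)/(0.1 nM R1881 − vehicle) × 100.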
For orientation: Formazan colour is commonly taken as a measure of viable cells.

The target of the next data set is T3, Androgen receptor (Homo sapiens, UniProt P10275).
T3 sequence (P10275 whole entry): T1 sequence (whole entry)
Put plainly: Inhibition of androgen receptor transcriptional activity in human LNCaP cells after 3 days by eGFP assay. It counts as cell-based.

Another data set relates to MR49F. Put plainly: Growth inhibition of enzalutamide-resistant human MR49F cells after 3 days by MTS assay. It counts as functional, cell-based. In outline:
as §1

By IC50 is commonly meant the concentration that gives 50% inhibition. A high value points to weaker potency in that assay. As for `Brc1ncn(-c2csc(N3CCOCC3)n2)c1Br`, the Activity result in data set [1] was “Non-toxic”. For the same molecule, the inhibition result in data set [2] was “Dose-dependent effect”. Further, the inhibition result in data set [3] is “inactive”. The Stability result in data set [4] is “Stable”. In addition, the “growth inhibition (GI)” value in the data set with LNCaP is “Dose-dependent effect”. The molecule further came in with an IC50 at Androgen receptor of 120 nM. Also, the “growth inhibition (GI)” value with MR49F is “Active”.

`c1ccc(-c2csc(N3CCOCC3)n2)cc1`: the inhibition entry in data set [2] is “Dose-dependent effect”. The inhibition entry in data set [3] is “inactive”. Besides, the concentration for half-maximal inhibition (IC50) at Androgen receptor was 330 nM.
